For test [1], the system named is K562. Put plainly: Antiproliferative activity against human K562 cells assessed as cell growth inhibition measured after 48 hrs by CCK8 assay. In kind it is functional, cell-based. The following applies: K562, 48 h. The essentials: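 Cells were seeded at 3000-20,000 per well and given 3-fold serial dilutions of compound in medium. After 2 days at 37 °C in 5% CO2, CCK-8 reagent was added for 2-4 h and absorbance was read at 450 nm.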

Test [2] deals with Protein cereblon/Tyrosine-protein kinase ABL1/Breakpoint cluster region protein (Homo sapiens, UniProt P00519+P11274+Q96SW2). Put plainly: PROTAC activity at CRBN/Bcr-Abl in human K562 cells assessed as degrading activity by Western blotting analysis. In kind it is cell-based.

Bounds are passed on as bounds.

Protein cereblon/Tyrosine-protein kinase ABL1/Breakpoint cluster region protein, sequence (P00519 whole entry): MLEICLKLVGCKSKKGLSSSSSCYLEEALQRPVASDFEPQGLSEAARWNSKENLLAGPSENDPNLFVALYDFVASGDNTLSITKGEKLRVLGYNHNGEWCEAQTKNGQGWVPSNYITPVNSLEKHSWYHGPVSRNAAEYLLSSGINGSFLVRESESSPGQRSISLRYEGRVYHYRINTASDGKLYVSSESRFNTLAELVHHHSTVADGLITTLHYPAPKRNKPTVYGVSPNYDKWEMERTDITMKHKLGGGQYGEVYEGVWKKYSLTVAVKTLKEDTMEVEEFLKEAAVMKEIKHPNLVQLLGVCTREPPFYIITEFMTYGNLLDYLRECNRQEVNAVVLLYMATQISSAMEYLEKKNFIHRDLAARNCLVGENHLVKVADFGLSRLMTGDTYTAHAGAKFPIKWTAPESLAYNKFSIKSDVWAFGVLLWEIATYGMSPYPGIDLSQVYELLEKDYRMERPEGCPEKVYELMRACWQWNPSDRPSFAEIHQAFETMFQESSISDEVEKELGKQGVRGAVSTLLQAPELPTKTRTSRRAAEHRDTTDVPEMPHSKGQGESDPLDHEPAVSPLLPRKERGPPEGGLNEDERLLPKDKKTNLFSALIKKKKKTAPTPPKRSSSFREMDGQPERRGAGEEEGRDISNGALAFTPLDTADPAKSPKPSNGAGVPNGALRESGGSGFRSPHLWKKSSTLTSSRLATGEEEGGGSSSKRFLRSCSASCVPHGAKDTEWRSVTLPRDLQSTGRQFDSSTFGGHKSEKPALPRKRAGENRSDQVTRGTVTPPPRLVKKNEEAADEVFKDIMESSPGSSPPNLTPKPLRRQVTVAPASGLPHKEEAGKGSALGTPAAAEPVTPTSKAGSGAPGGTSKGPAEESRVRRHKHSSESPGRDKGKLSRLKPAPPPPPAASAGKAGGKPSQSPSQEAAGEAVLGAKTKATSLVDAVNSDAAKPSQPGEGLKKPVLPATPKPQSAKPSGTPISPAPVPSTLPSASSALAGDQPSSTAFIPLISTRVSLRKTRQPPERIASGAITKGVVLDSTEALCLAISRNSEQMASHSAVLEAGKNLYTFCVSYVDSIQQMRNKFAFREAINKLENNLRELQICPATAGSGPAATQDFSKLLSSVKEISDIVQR
Protein cereblon/Tyrosine-protein kinase ABL1/Breakpoint cluster region protein, sequence (P11274 whole entry): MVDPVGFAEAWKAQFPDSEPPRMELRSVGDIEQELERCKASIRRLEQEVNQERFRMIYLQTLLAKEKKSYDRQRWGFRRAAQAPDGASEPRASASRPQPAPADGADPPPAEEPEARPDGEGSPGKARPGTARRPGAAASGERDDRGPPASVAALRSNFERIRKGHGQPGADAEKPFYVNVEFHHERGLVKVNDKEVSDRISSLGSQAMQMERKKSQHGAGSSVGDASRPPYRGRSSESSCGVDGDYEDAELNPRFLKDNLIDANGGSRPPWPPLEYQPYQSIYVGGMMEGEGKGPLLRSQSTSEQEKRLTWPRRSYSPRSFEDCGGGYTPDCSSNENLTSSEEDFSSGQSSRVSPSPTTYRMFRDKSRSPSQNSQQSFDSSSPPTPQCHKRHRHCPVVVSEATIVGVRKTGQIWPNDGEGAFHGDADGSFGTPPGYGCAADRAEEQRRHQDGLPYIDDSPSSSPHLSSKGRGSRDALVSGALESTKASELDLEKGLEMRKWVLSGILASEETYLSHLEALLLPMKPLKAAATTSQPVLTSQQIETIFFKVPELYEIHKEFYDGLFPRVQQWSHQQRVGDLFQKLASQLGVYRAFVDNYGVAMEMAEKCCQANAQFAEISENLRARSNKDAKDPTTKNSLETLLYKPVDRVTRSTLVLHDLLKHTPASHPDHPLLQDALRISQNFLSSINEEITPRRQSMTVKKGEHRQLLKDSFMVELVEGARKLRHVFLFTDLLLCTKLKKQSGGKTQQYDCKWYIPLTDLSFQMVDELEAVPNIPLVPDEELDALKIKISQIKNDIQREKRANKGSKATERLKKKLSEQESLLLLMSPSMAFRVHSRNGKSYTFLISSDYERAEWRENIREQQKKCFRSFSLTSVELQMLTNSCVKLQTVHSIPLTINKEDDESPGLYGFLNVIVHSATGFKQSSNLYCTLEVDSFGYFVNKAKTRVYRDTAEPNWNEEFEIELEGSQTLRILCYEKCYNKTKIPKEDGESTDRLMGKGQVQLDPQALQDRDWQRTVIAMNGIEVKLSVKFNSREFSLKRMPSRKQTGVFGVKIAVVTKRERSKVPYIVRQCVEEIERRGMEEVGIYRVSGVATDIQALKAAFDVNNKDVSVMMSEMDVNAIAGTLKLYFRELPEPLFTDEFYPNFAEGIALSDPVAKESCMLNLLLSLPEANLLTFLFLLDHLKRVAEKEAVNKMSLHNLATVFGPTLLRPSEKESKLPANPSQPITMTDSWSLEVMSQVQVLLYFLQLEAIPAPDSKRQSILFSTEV
Protein cereblon/Tyrosine-protein kinase ABL1/Breakpoint cluster region protein, sequence (Q96SW2 whole entry): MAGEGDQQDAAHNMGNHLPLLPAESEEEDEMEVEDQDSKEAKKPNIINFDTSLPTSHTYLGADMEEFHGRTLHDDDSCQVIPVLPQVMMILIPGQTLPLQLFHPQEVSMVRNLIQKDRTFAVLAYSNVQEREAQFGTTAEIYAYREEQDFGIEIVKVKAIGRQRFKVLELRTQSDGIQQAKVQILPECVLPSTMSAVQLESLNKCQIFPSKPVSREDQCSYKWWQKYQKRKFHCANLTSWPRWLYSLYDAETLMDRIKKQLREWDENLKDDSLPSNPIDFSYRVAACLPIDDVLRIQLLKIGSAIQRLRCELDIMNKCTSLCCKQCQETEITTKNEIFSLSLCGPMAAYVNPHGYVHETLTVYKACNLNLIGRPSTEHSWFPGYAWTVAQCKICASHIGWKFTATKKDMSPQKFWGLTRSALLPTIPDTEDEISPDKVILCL

Take `Cc1nc(Nc2ncc(C(=O)Nc3c(C)cccc3Cl)s2)cc(N2CCN(C(=O)CCOCCOCCOCCNc3cccc4c3C(=O)N(C3CCC(=O)NC3=O)C4=O)CC2)n1` (stereo not given): the IC50 in test [1] was 14.8 nM. Further, in test [2], the DC50 came out at 18.4 nM.
Turning to `Cc1nc(Nc2ncc(C(=O)Nc3c(C)cccc3Cl)s2)cc(N2CCN(CCSc3cccc4c3CN(C3CCC(=O)NC3=O)C4=O)CC2)n1` (stereo not given), the IC50 in test [1] is 0.51 nM. Further, in test [2], the DC50 amounted to 2.7 nM.
For `Cc1nc(Nc2ncc(C(=O)Nc3c(C)cccc3Cl)s2)cc(N2CCN(C(=O)CCOCCNc3cccc4c3C(=O)N(C3CCC(=O)NC3=O)C4=O)CC2)n1` (stereo not given), in that order: 18.4 nM and 8.7 nM.
For `Cc1nc(Nc2ncc(C(=O)Nc3c(C)cccc3Cl)s2)cc(N2CCN(C(=O)CCCCNc3cccc4c3C(=O)N(C3CCC(=O)NC3=O)C4=O)CC2)n1` (stereo not given), in that order: 0.55 nM and 11 nM.
On to `Cc1nc(Nc2ncc(C(=O)Nc3c(C)cccc3Cl)s2)cc(N2CCN(C(=O)CCCC(=O)Nc3cccc4c3CN(C3CCC(=O)NC3=O)C4=O)CC2)n1` (stereo not given), for which the IC50 in test [1] came out at 1.03 nM. Moreover, the DC50 in test [2] came to 125 nM.
For `Cc1nc(Nc2ncc(C(=O)Nc3c(C)cccc3Cl)s2)cc(N2CCN(C(=O)CNc3cccc4c3C(=O)N(C3CCC(=O)NC3=O)C4=O)CC2)n1` (stereo not given), in that order: 1.22 nM and 10 nM.
For `Cc1nc(Nc2ncc(C(=O)Nc3c(C)cccc3Cl)s2)cc(N2CCN(C(=O)COc3cccc4c3C(=O)N(C3CCC(=O)NC3=O)C4=O)CC2)n1` (stereo not given), in that order: 7 nM and 11.1 nM.
On the same counts, the results for `Cc1nc(Nc2ncc(C(=O)Nc3c(C)cccc3Cl)s2)cc(N2CCN(C(=O)CSc3cccc4c3CN(C3CCC(=O)NC3=O)C4=O)CC2)n1` (stereo not given) are 5.7 nM and 8.9 nM.
As for `Cc1nc(Nc2ncc(C(=O)Nc3c(C)cccc3Cl)s2)cc(N2CCN(C(=O)CCOCCOCCOCCOCCNc3cccc4c3C(=O)N(C3CCC(=O)NC3=O)C4=O)CC2)n1` (stereo not given), in test [1], the IC50 worked out at 40.4 nM. Also, the DC50 in test [2] worked out at 26.1 nM.
For `Cc1nc(Nc2ncc(C(=O)Nc3c(C)cccc3Cl)s2)cc(N2CCN(C(=O)CCc3cccc4c3C(=O)N(C3CCC(=O)NC3=O)C4=O)CC2)n1` (stereo not given), in that order: 2.84 nM and 95.4 nM.
Consider `Cc1nc(Nc2ncc(C(=O)Nc3c(C)cccc3Cl)s2)cc(N2CCN(CCCCC(=O)Nc3cccc4c3C(=O)N(C3CCC(=O)NC3=O)C4=O)CC2)n1` (stereo not given), for which, in test [1], the IC50 worked out at 4.6 nM. Besides, the DC50 in test [2] was 10.1 nM.
Regarding `Nc1cccc2c1CN(C1CCC(=O)NC1=O)C2=O` (stereo not given) [LENALIDOMIDE], the IC50 in test [1] was greater than 10000 nM.
For `Cc1nc(Nc2ncc(C(=O)Nc3c(C)cccc3Cl)s2)cc(N2CCN(C(=O)CCOCCOCCOCCOCCOCCNc3cccc4c3C(=O)N(C3CCC(=O)NC3=O)C4=O)CC2)n1` (stereo not given), the IC50 in test [1] was determined as 31.9 nM. For the same compound, the DC50 in test [2] came to 10.8 nM.
On the same counts, the results for `Cc1nc(Nc2ncc(C(=O)Nc3c(C)cccc3Cl)s2)cc(N2CCN(C(=O)CCCNc3cccc4c3C(=O)N(C3CCC(=O)NC3=O)C4=O)CC2)n1` (stereo not given) are 5.5 nM and 7.8 nM.
Consider `Cc1nc(Nc2ncc(C(=O)Nc3c(C)cccc3Cl)s2)cc(N2CCN(CCCCCCOCCOCCOCCCCCC(=O)Nc3cccc4c3C(=O)N(C3CCC(=O)NC3=O)C4=O)CC2)n1` (stereo not given), for which the IC50 in test [1] was found to be 4.1 nM.
For `Cc1nc(Nc2ncc(C(=O)Nc3c(C)cccc3Cl)s2)cc(N2CCN(C(=O)CS(=O)(=O)c3cccc4c3C(=O)N(C3CCC(=O)NC3=O)C4=O)CC2)n1` (stereo not given), the IC50 in test [1] turned out to be 206 nM. Besides, the DC50 in test [2] was 245 nM.
For `Cc1nc(Nc2ncc(C(=O)Nc3c(C)cccc3Cl)s2)cc(N2CCN(C(=O)CCCCCCNc3cccc4c3C(=O)N(C3CCC(=O)NC3=O)C4=O)CC2)n1` (stereo not given), in that order: 1.47 nM and 9 nM.
For the compound `Nc1cccc2c1C(=O)N(C1CCC(=O)NC1=O)C2=O` (stereo not given) [POMALIDOMIDE], in test [1], the IC50 was greater than 10000 nM.
For `Cc1nc(Nc2ncc(C(=O)Nc3c(C)cccc3Cl)s2)cc(N2CCN(C(=O)CCCCNc3cccc4c3CN(C3CCC(=O)NC3=O)C4=O)CC2)n1` (stereo not given), in test [1], the half-maximal inhibitory concentration (IC50) amounted to 4.2 nM. Besides, the DC50 in test [2] came to 11.1 nM.

The values are drawn from ChEMBL document CHEMBL4831495, “Discovery of novel BCR-ABL PROTACs based on the cereblon E3 ligase design, synthesis, and biological evaluation” (Eur J Med Chem, 2021).
